Source: ChEMBL document CHEMBL3608288, “Novel Chalcone-Thiazole Hybrids as Potent Inhibitors of Drug Resistant Staphylococcus aureus” (ACS Med Chem Lett, 2015)
In brackets after ≈: the same amount, converted by molar mass. Activity calls are given as the source filed them. The calls are words filed in the database; no cut-off is given here.

Assays:
Staphylococcus aureus [1] = assay: Antibacterial activity against Staphylococcus aureus ATCC 25923 after 16 hrs by microtiter broth dilution method; format: functional
Staphylococcus aureus [2] = assay: Antibacterial activity against […] Staphylococcus aureus ATCC 29213 after 16 hrs by microtiter broth dilution method; format: functional
Cryptococcus neoformans = assay: Antifungal activity against Cryptococcus neoformans after 16 hrs by microtiter broth dilution method; format: functional
Escherichia coli = assay: Antibacterial activity against Escherichia coli ATCC 9637 after 16 hrs by microtiter broth dilution method; format: functional; conditions: W
[3] = system: Trichophyton mentagrophytes; assay: Antifungal activity against Trichophyton mentagrophytes after 16 hrs by microtiter broth dilution method; format: functional
[4] = Hemolytic activity in human RBC at 100 ug/ml after 1 hr; conditions: erythrocyte
Staphylococcus aureus [5] = assay: Antibacterial activity against methicillin-resistant Staphylococcus aureus ATCC 700699 after 16 hrs by microtiter broth dilution method; format: functional
Aspergillus fumigatus = assay: Antifungal activity against Aspergillus fumigatus after 16 hrs by microtiter broth dilution method; format: functional
Staphylococcus aureus [6] = assay: Antibacterial activity against methicillin/gentamicin-resistant Staphylococcus aureus ATCC 33592 after 16 hrs by microtiter broth dilution method; format: functional
Candida albicans = assay: Antifungal activity against Candida albicans after 16 hrs by microtiter broth dilution method; format: functional
Sporothrix schenckii = assay: Antifungal activity against Sporothrix schenckii after 16 hrs by microtiter broth dilution method; format: functional
Pseudomonas aeruginosa = assay: Antibacterial activity against Pseudomonas aeruginosa ATCC BAA-427 after 16 hrs by microtiter broth dilution method; format: functional
Candida parapsilosis = assay: Antifungal activity against Candida parapsilosis ATCC 22019 after 16 hrs by microtiter broth dilution method; format: functional
Klebsiella pneumoniae = assay: Antibacterial activity against Klebsiella pneumoniae ATCC 27736 after 16 hrs by microtiter broth dilution method; format: functional
L929 [7] = assay: Cytotoxicity against mouse L929 cells assessed as cell viability at <= MIC by MTT assay; format: cell-based
In short: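 Mouse fibroblast L929 cells were exposed to the compound. Viability was read by MTT conversion to blue formazan, measured at 550 nm.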

L929 [8] = assay: Cytotoxicity against mouse L929 cells assessed as induction of morphological changes at 1 x MIC after 24 hrs by Giemsa staining-based phase contrast microscopic analysis; format: cell-based; conditions: l929, 24 h
In short: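 L929 fibroblasts were incubated with the compound for 24 h, then Giemsa-stained. Morphology was compared with untreated control cells under phase contrast microscopy for appearance, transparency and attachment to the well surface.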

Staphylococcus aureus [9] = assay: Antibacterial activity against […] Staphylococcus aureus ATCC 29213 assessed as reduction in log10CFU at 1x MIC and 10x MIC measured at 24 hrs relative to control; format: functional
In short: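 Aliquots were taken at regular time points and plated for CFU counts. Reduction in log10 CFU was taken against a no-drug control.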

[10] = Lodderomyces parapsilosis, ATCC 22019, 16 h

Compound	MIC (Staphylococcus aureus [1]; ATCC 25923, 16 h)	MIC (Staphylococcus aureus [2]; ATCC 29213, 16 h)	MIC (Cryptococcus neoformans)	MIC (Escherichia coli)	MIC [3]	Activity [4]	MIC (Staphylococcus aureus [5]; ATCC 700699, 16 h)	MIC (Aspergillus fumigatus)	MIC (Staphylococcus aureus [6]; ATCC 33592, 16 h)	MIC (Candida albicans)	MIC (Sporothrix schenckii)	MIC (Pseudomonas aeruginosa; ATCC BAA-427, 16 h)	MIC (Candida parapsilosis; [10])	MIC (Klebsiella pneumoniae; ATCC 27736, 16 h)	further results
CCCc1cc(/C=C/C(=O)c2ccco2)cc(/C=N/c2nc(C(=O)OCC)cs2)c1O	51.2 µM (≈ 22.5 µg/mL)	51.2 µM (≈ 22.5 µg/mL)	> 102 µM	> 102 µM	> 102 µM	Non-toxic	51.2 µM (≈ 22.5 µg/mL)	> 102 µM	51.2 µM (≈ 22.5 µg/mL)	> 102 µM	> 102 µM	> 102 µM	> 102 µM	> 102 µM	
OC(Cn1cncn1)(Cn1cncn1)c1ccc(F)cc1F [FLUCONAZOLE]	> 34.5 µM	> 34.5 µM	1.4 µM (≈ 0.429 µg/mL)	> 34.5 µM	22.1 µM (≈ 6.77 µg/mL)		> 34.5 µM	22.1 µM (≈ 6.77 µg/mL)	> 34.5 µM	0.7 µM (≈ 0.214 µg/mL)	1.4 µM (≈ 0.429 µg/mL)	> 34.5 µM	1.4 µM (≈ 0.429 µg/mL)	> 34.5 µM	
GENTAMICIN			105 µM	6.5 µM	105 µM			105 µM		> 105 µM	105 µM				MIC (Staphylococcus aureus [1]): 1.6 µM; MIC (Staphylococcus aureus [2]): 3.3 µM; MIC (Staphylococcus aureus [5]): 105 µM; MIC (Staphylococcus aureus [6]): 105 µM; MIC (Pseudomonas aeruginosa): 1.6 µM; MIC (Candida parapsilosis): 105 µM; MIC (Klebsiella pneumoniae): 3.3 µM
COc1ccc(C(=O)/C=C/c2cc(/C=N/c3nc(-c4ccc(OC)cc4)cs3)c(O)c(C(C)(C)C)c2)cc1	11.9 µM (≈ 6.27 µg/mL)	11.9 µM (≈ 6.27 µg/mL)	> 94.9 µM	> 94.9 µM	> 94.9 µM	Non-toxic	11.9 µM (≈ 6.27 µg/mL)	> 94.9 µM	3 µM (≈ 1.58 µg/mL)	> 94.9 µM	> 94.9 µM	> 94.9 µM	> 94.9 µM	> 94.9 µM	
CCOC(=O)c1csc(/N=C/c2cc(/C=C/C(=O)c3ccc(C)cc3)cc(C(C)C)c2O)n1	27 µM (≈ 12.5 µg/mL)	13.5 µM (≈ 6.24 µg/mL)	> 108 µM	> 108 µM	> 108 µM	Non-toxic	13.5 µM (≈ 6.24 µg/mL)	> 108 µM	13.5 µM (≈ 6.24 µg/mL)	> 108 µM	> 108 µM	> 108 µM	> 108 µM	> 108 µM	
CN[C@H](CC(C)C)C(=O)N[C@H]1C(=O)N[C@@H](CC(N)=O)C(=O)N[C@H]2C(=O)N[C@H]3C(=O)N[C@H](C(=O)N[C@H](C(=O)O)c4cc(O)cc(O)c4-c4cc3ccc4O)[C@H](O)c3ccc(c(Cl)c3)Oc3cc2cc(c3O[C@@H]2O[C@H](CO)[C@@H](O)[C@H](O)[C@H]2O[C@H]2C[C@](C)(N)[C@H](O)[C@H](C)O2)Oc2ccc(cc2Cl)[C@H]1O [VANCOMYCIN]	2.4 µM (≈ 3.48 µg/mL)	1.2 µM (≈ 1.74 µg/mL)	157 µM (≈ 227 µg/mL)	> 157 µM	157 µM (≈ 227 µg/mL)		9.8 µM (≈ 14.2 µg/mL)	157 µM (≈ 227 µg/mL)	2.4 µM (≈ 3.48 µg/mL)	> 157 µM	157 µM (≈ 227 µg/mL)	> 157 µM	157 µM (≈ 227 µg/mL)	> 157 µM	
CCOC(=O)c1csc(/N=C/c2cc(/C=C/C(=O)c3ccc(OC)cc3)cc(C(C)C)c2O)n1	26.1 µM (≈ 12.5 µg/mL)	26.1 µM (≈ 12.5 µg/mL)	> 104 µM	> 104 µM	> 104 µM	Non-toxic	26.1 µM (≈ 12.5 µg/mL)	> 104 µM	26.1 µM (≈ 12.5 µg/mL)	> 104 µM	> 104 µM	> 104 µM	> 104 µM	> 104 µM	
COc1ccc(-c2csc(/N=C/c3cc(/C=C/C(=O)c4ccc(C)cc4)cc(C(C)(C)C)c3O)n2)cc1	12.2 µM (≈ 6.23 µg/mL)	12.2 µM (≈ 6.23 µg/mL)	> 97.9 µM	> 97.9 µM	> 97.9 µM	Non-toxic	12.2 µM (≈ 6.23 µg/mL)	> 97.9 µM	12.2 µM (≈ 6.23 µg/mL)	> 97.9 µM	> 97.9 µM	> 97.9 µM	> 97.9 µM	> 97.9 µM	
CCOC(=O)c1csc(/N=C/c2cc(/C=C/C(=O)c3cccs3)cc(C(C)C)c2O)n1	27.5 µM (≈ 12.5 µg/mL)	27.5 µM (≈ 12.5 µg/mL)	> 110 µM	> 110 µM	> 110 µM	Non-toxic	27.5 µM (≈ 12.5 µg/mL)	> 110 µM	13.7 µM (≈ 6.23 µg/mL)	> 110 µM	> 110 µM	> 110 µM	> 110 µM	> 110 µM	
CCOC(=O)c1csc(/N=C/c2cc(/C=C/C(=O)c3ccc(C)cc3)cc(C(C)(C)C)c2O)n1	6.5 µM (≈ 3.1 µg/mL)	6.5 µM (≈ 3.1 µg/mL)	> 105 µM	> 105 µM	> 105 µM	Non-toxic	13.1 µM (≈ 6.24 µg/mL)	> 105 µM	3.3 µM (≈ 1.57 µg/mL)	> 105 µM	> 105 µM	> 105 µM	> 105 µM	> 105 µM	Activity (L929 [7]): Non-toxic; Activity (L929 [8]): Non-toxic
CCOC(=O)c1csc(/N=C/c2cc(/C=C/C(=O)c3ccc(OC)cc3)cc(C(C)(C)C)c2O)n1	12.7 µM (≈ 6.26 µg/mL)	12.7 µM (≈ 6.26 µg/mL)	> 102 µM	> 102 µM	> 102 µM	Non-toxic	12.7 µM (≈ 6.26 µg/mL)	> 102 µM	3.2 µM (≈ 1.58 µg/mL)	> 102 µM	> 102 µM	> 102 µM	> 102 µM	> 102 µM	
CCn1cc(C(=O)O)c(=O)c2cc(F)c(N3CCNCC3)cc21 [NORFLOXACIN]	0.5 µM (≈ 0.16 µg/mL)	1 µM (≈ 0.319 µg/mL)	33.6 µM (≈ 10.7 µg/mL)		33.6 µM (≈ 10.7 µg/mL)		33.6 µM (≈ 10.7 µg/mL)	33.6 µM (≈ 10.7 µg/mL)	0.5 µM (≈ 0.16 µg/mL)	> 33.6 µM	33.6 µM (≈ 10.7 µg/mL)	1 µM (≈ 0.319 µg/mL)	33.6 µM (≈ 10.7 µg/mL)	0.1 µM (≈ 0.0319 µg/mL)	
CCOC(=O)c1csc(/N=C/c2cc(/C=C/C(=O)c3ccco3)cc(C(C)(C)C)c2O)n1	13.8 µM (≈ 6.24 µg/mL)	13.8 µM (≈ 6.24 µg/mL)	> 110 µM	> 110 µM	> 110 µM	Non-toxic	13.8 µM (≈ 6.24 µg/mL)	> 110 µM	13.8 µM (≈ 6.24 µg/mL)	> 110 µM	> 110 µM	> 110 µM	> 110 µM	> 110 µM	
C[C@H]1COc2c(N3CCN(C)CC3)c(F)cc3c(=O)c(C(=O)O)cn1c23															Activity (Staphylococcus aureus [9]): Active
COc1ccc(-c2csc(/N=C/c3cc(/C=C/C(=O)c4cccs4)cc(C(C)(C)C)c3O)n2)cc1OC	23.5 µM (≈ 12.5 µg/mL)	11.7 µM (≈ 6.23 µg/mL)	> 93.9 µM	> 93.9 µM	> 93.9 µM	Non-toxic	11.7 µM (≈ 6.23 µg/mL)	> 93.9 µM	11.7 µM (≈ 6.23 µg/mL)	> 93.9 µM	> 93.9 µM	> 93.9 µM	> 93.9 µM	> 93.9 µM	
COc1ccc(C(=O)/C=C/c2cc(/C=N/c3nc(-c4ccc(OC)c(OC)c4)cs3)c(O)c(C(C)(C)C)c2)cc1	11.2 µM (≈ 6.23 µg/mL)	11.2 µM (≈ 6.23 µg/mL)	> 89.8 µM	> 89.8 µM	> 89.8 µM	Non-toxic	11.2 µM (≈ 6.23 µg/mL)	> 89.8 µM	5.6 µM (≈ 3.12 µg/mL)	> 89.8 µM	> 89.8 µM	> 89.8 µM	> 89.8 µM	> 89.8 µM	
CCOC(=O)c1csc(/N=C/c2cc(/C=C/C(=O)c3cccs3)cc(C(C)(C)C)c2O)n1	13.3 µM (≈ 6.23 µg/mL)	6.7 µM (≈ 3.14 µg/mL)	> 107 µM	> 107 µM	> 107 µM	Non-toxic	13.3 µM (≈ 6.23 µg/mL)	> 107 µM	3.3 µM (≈ 1.55 µg/mL)	> 107 µM	> 107 µM	> 107 µM	> 107 µM	> 107 µM	
C[C@@H]1[C@H](O)[C@@H](C)/C=C/C=C/C=C/C=C/C=C/C=C/C=C/[C@H](O[C@@H]2O[C@H](C)[C@@H](O)[C@H](N)[C@@H]2O)C[C@@H]2O[C@](O)(C[C@@H](O)C[C@@H](O)[C@H](O)CC[C@@H](O)C[C@@H](O)CC(=O)O[C@H]1C)C[C@H](O)[C@H]2C(=O)O [AMPHOTERICIN B]	> 54.1 µM	> 54.1 µM	0.1 µM (≈ 0.0924 µg/mL)	> 54.1 µM	0.3 µM (≈ 0.277 µg/mL)		> 54.1 µM	0.5 µM (≈ 0.462 µg/mL)	> 54.1 µM		0.3 µM (≈ 0.277 µg/mL)	> 54.1 µM		> 54.1 µM	
